Assay [1] deals with T1, Histamine H3 receptor (Homo sapiens, UniProt Q9Y5N1). The experiment in a line: Antagonist activity at human recombinant histamine H3 receptor expressed in human SK-N-MC cells. It counts as functional, cell-based. To be noted: read-out: pA2 (converted).
Assay [2] addresses T1, Histamine H3 receptor. The experiment in a line: Displacement of [125I]iodoproxyfan from human recombinant histamine H3 receptor expressed in human SK-N-MC cells. It counts as cell-based. An outline of the steps: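 Cells stably expressing human H3 were grown to confluence, washed in PBS, pelleted and stored at −80 °C. Pellets were homogenized in 50 mM Tris–HCl, 5 mM EDTA, pH 7.5, spun at 1000g for 5 min, then at 25,000g for 25 min.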

Assay [3] addresses T2, Histamine H3 receptor (Rattus norvegicus, UniProt Q9QYN8). In words: Displacement of [125I]iodoproxyfan from rat recombinant histamine H3 receptor expressed in human SK-N-MC cells. The format is cell-based. (In general: Displacement assays read how much labelled ligand stays bound in the presence of the test substance.)
In assay [4] the target is T2, Histamine H3 receptor. In words: Antagonist activity rat recombinant histamine H3 receptor expressed in human SK-N-MC cells. It counts as functional, cell-based. To be noted: read-out: pA2 (converted).
Another assay relates to Rattus norvegicus. In words: Ex vivo histamine H3 receptor occupancy in rat striatum at 0.3 mg/kg, po. It counts as functional. The method, boiled down:
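Rats were dosed orally, and striatal H3 receptor occupancy was measured ex vivo 60 min after dosing. Plasma and brain drug levels were taken at the same time. Values are mean ± SEM, n = 3.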

These results are taken from ChEMBL document CHEMBL1143437, “2-Aryloxymethylmorpholine histamine H(3) antagonists” (Bioorg Med Chem Lett, 2008).

Each structure is given as a SMILES string. Bounds are passed on as bounds.

T2 sequence (Q9QYN8 whole entry): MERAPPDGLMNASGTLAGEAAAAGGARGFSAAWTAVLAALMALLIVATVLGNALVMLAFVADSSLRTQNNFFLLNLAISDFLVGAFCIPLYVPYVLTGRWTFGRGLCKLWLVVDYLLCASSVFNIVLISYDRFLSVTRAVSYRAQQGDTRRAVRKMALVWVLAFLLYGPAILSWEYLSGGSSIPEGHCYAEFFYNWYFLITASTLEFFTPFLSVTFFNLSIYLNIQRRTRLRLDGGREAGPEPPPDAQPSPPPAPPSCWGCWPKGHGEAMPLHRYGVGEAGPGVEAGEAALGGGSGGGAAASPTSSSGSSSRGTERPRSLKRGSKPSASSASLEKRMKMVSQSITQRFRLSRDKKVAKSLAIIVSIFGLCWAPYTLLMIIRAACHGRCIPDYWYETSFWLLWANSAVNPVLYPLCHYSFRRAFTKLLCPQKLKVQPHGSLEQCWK
T1 sequence (Q9Y5N1 whole entry): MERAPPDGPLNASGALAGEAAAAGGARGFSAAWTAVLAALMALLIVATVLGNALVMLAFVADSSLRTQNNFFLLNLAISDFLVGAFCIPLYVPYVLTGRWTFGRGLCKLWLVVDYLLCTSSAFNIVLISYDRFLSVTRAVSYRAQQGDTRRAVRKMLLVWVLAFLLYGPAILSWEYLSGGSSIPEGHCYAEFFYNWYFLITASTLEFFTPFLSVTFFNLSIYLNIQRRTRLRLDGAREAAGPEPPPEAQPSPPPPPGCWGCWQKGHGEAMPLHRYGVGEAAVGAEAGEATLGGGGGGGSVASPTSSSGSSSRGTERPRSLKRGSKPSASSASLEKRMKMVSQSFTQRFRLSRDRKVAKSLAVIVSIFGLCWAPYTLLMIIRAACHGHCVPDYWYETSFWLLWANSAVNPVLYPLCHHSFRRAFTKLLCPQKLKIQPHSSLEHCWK

For `c1cc(OCC2CN(C3CCCC3)CCO2)ccc1CN1CCOCC1` (stereo not given), the Kb at Histamine H3 receptor [1] was 0.955 nM; at Histamine H3 receptor [4], 4.79 nM. Besides, the Ki at Histamine H3 receptor [2] stood at 3.6 nM; at Histamine H3 receptor [3], 20 nM.

As for `c1cc(OCC2CN(C3CCCC3)CCO2)ccc1CN1CCCC1` (stereo not given), the Kb on Histamine H3 receptor [1] is 0.331 nM; on Histamine H3 receptor [4] it was 1.58 nM. The inhibitory constant (Ki) on Histamine H3 receptor [2] was 2.2 nM; at Histamine H3 receptor [3], 9.8 nM.

Turning to `CC(C)N1CCOC(COc2cccc(CN3CCOCC3)c2)C1` (stereo not given), the Kb at Histamine H3 receptor [1] is 44.7 nM; on Histamine H3 receptor [4], 251 nM. Moreover, the Ki is 102 nM on Histamine H3 receptor [2] and 562 nM on Histamine H3 receptor [3].

In the case of `CCOc1ccccc1OCC1CN(C2CCCC2)CCO1` (stereo not given), the inhibitory constant (Ki) on Histamine H3 receptor [2] is 5300 nM.

`c1cc(OCC2CN(C3CCCC3)CCO2)ccc1CN1CCCCC1` (stereo not given): the Kb at Histamine H3 receptor [1] is 0.148 nM; on Histamine H3 receptor [4], 1.55 nM. Further, the inhibitory constant (Ki) at Histamine H3 receptor [2] is 2.5 nM; on Histamine H3 receptor [3] it was 10 nM.

Consider `c1cc(CN2CCOCC2)cc(OCC2CN(C3CC3)CCO2)c1` (stereo not given), for which the Ki at Histamine H3 receptor [2] amounted to 566 nM.

On to `CC(C)N1CCOC(COc2ccccc2)C1` (stereo not given), for which the Ki on Histamine H3 receptor [2] is 4800 nM.

As to `CCOc1ccccc1OCC1CN(C2CCC2)CCO1` (stereo not given), the Ki on Histamine H3 receptor [2] was determined as 7100 nM.

For `CCOc1ccccc1OCC1CN(C(C)C)CCO1` (stereo not given), at Histamine H3 receptor [2], the inhibitory constant (Ki) stood at 9000 nM.

Regarding `c1cc(OC[C@@H]2CN(C3CCCC3)CCO2)ccc1CN1CCOCC1`, the Kb is 0.38 nM on Histamine H3 receptor [1] and 2.14 nM on Histamine H3 receptor [4]. The results for the inhibitory constant (Ki) at Histamine H3 receptor [2] and at Histamine H3 receptor [3] were 1.9 nM and 9.7 nM, respectively. Moreover, in the assay with Rattus norvegicus, the Activity is 80%.

For the molecule `c1cc(CN2CCOCC2)cc(OCC2CN(C3CCC3)CCO2)c1` (stereo not given), the Kb on Histamine H3 receptor [1] was 14.1 nM; on Histamine H3 receptor [4], 79.4 nM. The Ki was determined as 37 nM on Histamine H3 receptor [2] and 277 nM on Histamine H3 receptor [3].

In the case of `CCN1CCOC(COc2ccc(CN3CCOCC3)cc2)C1` (stereo not given), the Ki at Histamine H3 receptor [2] came out at 165 nM.

As for `c1cc(OC[C@H]2CN(C3CCCC3)CCO2)ccc1CN1CCOCC1`, the results for the Kb at Histamine H3 receptor [1] and at Histamine H3 receptor [4] were 7.94 nM and 43.7 nM, respectively. The inhibitory constant (Ki) stood at 31 nM on Histamine H3 receptor [2] and 121 nM on Histamine H3 receptor [3].

With `CC(C)N1CCOC(COc2ccc(CN3CCOCC3)cc2)C1` (stereo not given), the Ki on Histamine H3 receptor [2] amounted to 49 nM; on Histamine H3 receptor [3] it was 92 nM.

In the case of `c1cc(OCC2CN(C3CCC3)CCO2)ccc1CN1CCOCC1` (stereo not given), the Kb on Histamine H3 receptor [1] was 3.09 nM; at Histamine H3 receptor [4], 19.1 nM. Further, the Ki on Histamine H3 receptor [2] amounted to 18 nM; at Histamine H3 receptor [3] it was 75 nM.

For the molecule `c1ccc(OCC2CNCCO2)cc1` (stereo not given), at Histamine H3 receptor [2], the inhibition constant (Ki) was > 10000 nM.

Consider `c1cc(OCC2CN(C3CC3)CCO2)ccc1CN1CCOCC1` (stereo not given), for which the Ki at Histamine H3 receptor [2] was 106 nM.

Take `CN1CCOC(COc2ccc(CN3CCOCC3)cc2)C1` (stereo not given): at Histamine H3 receptor [2], the inhibition constant (Ki) stood at 2100 nM.

Take `CCOc1ccccc1OCC1CN(C2CC2)CCO1` (stereo not given): on Histamine H3 receptor [2], the inhibition constant Ki was > 10000 nM.

Usually Ki stands for the equilibrium dissociation constant of an inhibitor or competing ligand from its target.
